Published values of several laboratories.
Protocols differ between the studies behind these lines.
Effect on: metabolic stability
Host: human

| Structure (SMILES) | medium | tested at | time | pH | setting | quantity | value |
| --- | --- | --- | --- | --- | --- | --- | --- |
| CC[N+]1(C)CCN(c2ccc(NC(=O)c3cccc(C)n3)cc2)CC1 | liver microsomes | – | – | – | – | microsomal CLint | < 3 µL/min/mg |
| CCC(CC)COC(=O)[C@H](C)N[P@](=O)(OC[C@@H]1C[C@@H](O)[C@H](n2cnc3c(N)nc(F)nc32)O1)Oc1ccccc1 | liver microsomes | 1 µM | – | – | – | microsomal CLint | 1230 µL/min/mg |
| Cn1nc2c(=O)n(C3CC3)ncc2c1[C@](O)(c1cnc(C(F)(F)F)c(Cl)c1)C(F)(F)F | hepatocytes | 0.5 µM | – | pH 7.4 | – | hepatocyte CLint | < 0.5 µL/min/10⁶ cells |
| CCC(CC)COC(=O)[C@H](C)N[P@@](=O)(OC[C@@H]1C[C@@H](O)[C@H](n2cnc3c(N)ncnc32)O1)Oc1ccccc1 | liver microsomes | 1 µM | – | – | – | microsomal CLint | 2610 µL/min/mg |
| O=C(O)Cc1ccccc1Nc1c(Cl)cccc1Cl | liver microsomes | – | – | – | – | scaled CLint | 174 mL/min/kg |
| CCOc1ccc2ccc(=O)oc2c1 | hepatocytes | 1 µM | – | – | – | hepatocyte CLint | 60.6 µL/min/10⁶ cells |
| CCn1cnc2c([C@@](O)(CC)c3ccc(C(F)(F)F)nc3)n(C)nc2c1=O | liver microsomes | 0.5 µM | – | pH 7.4 | – | microsomal CLint | < 3 µL/min/mg |
| CCOc1ccc(NC(C)=O)cc1 | liver microsomes | – | – | – | – | microsomal CLint | 20.7 µL/min/mg |
| C[C@]1(C(=O)[C@H](Cc2ccccc2)NC(=O)[C@@H]2Cc3ccc(cc3)OCCCCCCCC(=O)N3CCC[C@H]3C(=O)N2)CO1 | liver microsomes | 2 µM | 1 h | – | – | scaled CLint | 927 mL/min/kg |
| CCN(CCN)c1ccc(Nc2cc(NC3CC3)n3ncc(C#N)c3n2)cc1-n1cnnc1 | hepatocytes | 1 µM | – | – | serum-free | scaled CLint | < 6.9 mL/min/kg |
| C[C@]1(C(=O)[C@H](CC2=CCCC2)NC(=O)[C@@H]2COCCCCCC(=O)N3C[C@H](F)C[C@H]3C(=O)N2)CO1 | liver microsomes | 2 µM | 1 h | – | – | scaled CLint | 150 mL/min/kg |
| O=C(O)Cc1ccccc1Nc1c(Cl)cccc1Cl | hepatocytes | 0.5 µM | – | pH 7.4 | – | hepatocyte CLint | 98.2 µL/min/10⁶ cells |
| O=c1ccc2ccc(O)cc2o1 | liver microsomes | – | – | – | – | scaled CLint | 939 mL/min/kg |
| Cn1nc2c(=O)n(C3CC3)ncc2c1[C@](N)(c1ccc(C(F)(F)F)c(Cl)c1)C1CC1 | hepatocytes | 0.5 µM | – | pH 7.4 | – | hepatocyte CLint | < 0.5 µL/min/10⁶ cells |
| O=c1ccc2ccc(O)cc2o1 | hepatocytes | 1 µM | – | – | – | hepatocyte CLint | 56 µL/min/10⁶ cells |
| CC(C)C[C@H](NC(=O)[C@@H]1COCCCCCC(=O)NCC(=O)N2CCC[C@H]2C(=O)N1)C(=O)[C@@]1(C)CO1 | liver microsomes | 2 µM | 1 h | – | – | scaled CLint | 22.5 mL/min/kg |
| Cn1nc2c(=O)n(C3CC3)cnc2c1[C@](O)(c1cnc(C(F)(F)F)c(Cl)c1)C(F)(F)F | hepatocytes | 0.5 µM | – | pH 7.4 | – | hepatocyte CLint | 0.5 µL/min/10⁶ cells |
| CC(C)C[C@H](NC(=O)[C@@H]1COCCCCCC(=O)N2C[C@H](F)C[C@H]2C(=O)N1)C(=O)[C@@]1(C)CO1 | liver microsomes | 2 µM | 1 h | – | – | scaled CLint | 32.4 mL/min/kg |
| Cn1c(=O)c2c(ncn2C)n(C)c1=O | hepatocytes | 0.5 µM | – | pH 7.4 | – | hepatocyte CLint | 1.85 µL/min/10⁶ cells |
